Assay [1] concerns L1210. Briefly: Cytotoxicity against mouse L1210 cells after 48 hrs by coulter counter method. In kind it is functional, cell-based. The conditions noted are these: L1210, 48 h. Summed up:
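L1210 cells in RPMI 1640 with 2 mM L-glutamine, penicillin, streptomycin and 20% heat-inactivated horse serum at 37 °C, 5% CO2. Drugs added in DMSO (0.5% final) to exponentially growing cells seeded at 0.8 × 10^5 cells/mL. Cells counted in triplicate after 48 h by Coulter counter. IC50 taken from probit regression of percent growth inhibition against log dose.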

For assay [2], the system named is L1210. The assay is described as follows: Cell cycle arrest in mouse L1210 cells assessed accumulation of cells at G2/M phase at 100 uM after 21 hrs by propidium iodide staining-based flow cytometric analysis. In kind it is functional. In a few lines: (§1)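 L1210 leukemia cells in RPMI 1640 with 2 mM L-glutamine, penicillin, streptomycin and 20% heat-inactivated horse serum, exposed to several drug concentrations for 21 h at 37 °C, 5% CO2. Cells fixed in 70% ethanol, washed, then stained 30 min at room temperature in PBS containing RNAse and propidium iodide. Flow cytometry; result given as percentage of cells in each cell-cycle phase.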
(In general: Flow cytometry measures light scatter and fluorescence of single cells or particles in a stream.)

Assay [3] concerns L1210. Briefly: Cell cycle arrest in mouse L1210 cells assessed accumulation of cells at G1 phase at 100 uM after 21 hrs by propidium iodide staining-based flow cytometric analysis. In kind it is functional. Summed up:
as §1

For assay [4], the target named is GTPase KRas (Homo sapiens) (UniProt P01116). The assay is described as follows: Inhibition of KRas in human Colon 320 cells at 20 uM relative to control. In kind it is cell-based.
Chain of GTPase KRas (Homo sapiens) (P01116 whole entry, looked up): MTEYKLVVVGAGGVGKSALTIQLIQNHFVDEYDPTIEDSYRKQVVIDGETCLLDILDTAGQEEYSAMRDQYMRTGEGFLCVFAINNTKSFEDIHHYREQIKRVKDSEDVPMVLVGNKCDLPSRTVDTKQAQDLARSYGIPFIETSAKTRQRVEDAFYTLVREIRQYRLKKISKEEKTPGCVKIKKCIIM
For assay [5] the target is unchanged. Briefly: Inhibition of KRas in human RKO cells at 0.2 uM relative to control. The format is cell-based.
Assay [6] shares this target. The assay is described as follows: Inhibition of KRas in human Colon 320 cells at 2 uM relative to control. The format is cell-based.
Assay [7] has the same target. Briefly: Inhibition of KRas in human Colon 320 cells at 0.2 uM relative to control. The format is cell-based.
Assay [8] concerns L1210. Briefly: Cell cycle arrest in mouse L1210 cells assessed accumulation of cells at 8N phase at 5 uM after 21 hrs by propidium iodide staining-based flow cytometric analysis relative to control. The format is functional. Summed up: as §1
The target in assay [9] is GTPase KRas (Homo sapiens) (UniProt P01116). Briefly: Inhibition of KRas in human HCT cells at 2 uM relative to control. The format is cell-based.
The target is the same in assay [10]. The assay is described as follows: Inhibition of KRas in human SNU-C1 cells at 0.2 uM relative to control. In kind it is cell-based.
Assay [11] shares this target. The assay is described as follows: Inhibition of KRas in human HCT cells at 0.2 uM relative to control. In kind it is cell-based.
For assay [12] the target is unchanged. The assay is described as follows: Inhibition of KRas in human SNU-C1 cells at 20 uM relative to control. The format is cell-based.
The target is the same in assay [13]. Briefly: Inhibition of KRas in human HCT cells at 20 uM relative to control. The format is cell-based.
The target is the same in assay [14]. The assay is described as follows: Inhibition of KRas in human RKO cells at 20 uM relative to control. In kind it is cell-based.
Assay [15] shares this target. Briefly: Inhibition of KRas in human SNU-C1 cells at 2 uM relative to control. The format is cell-based.
Assay [16] shares this target. The assay is described as follows: Inhibition of KRas in human RKO cells at 2 uM relative to control. In kind it is cell-based.
Assay [17] concerns L1210. The assay is described as follows: Cell cycle arrest in mouse L1210 cells assessed accumulation of cells at 8N phase at 10 uM after 21 hrs by propidium iodide staining-based flow cytometric analysis relative to control. In kind it is functional. In a few lines: as §1
Assay [18] concerns L1210. The assay is described as follows: Cell cycle arrest in mouse L1210 cells assessed accumulation of cells at G1 phase at 25 uM after 21 hrs by propidium iodide staining-based flow cytometric analysis. The format is functional. Summed up:
as §1

For assay [19], the system named is L1210. Briefly: Cell cycle arrest in mouse L1210 cells assessed accumulation of cells at G2/M phase at 50 uM after 21 hrs by propidium iodide staining-based flow cytometric analysis. In kind it is functional. In a few lines:
as §1

The source of these data is ChEMBL document CHEMBL4145473, “Substituted tetrahydroisoquinolines: synthesis, characterization, antitumor activity and other biological properties” (Eur J Med Chem, 2018).

Structures are written as SMILES. Calls of active or inactive are those of the source. The calls are words filed in the database; no cut-off is given here. Where only a bound is given, the exact number is not on record here.

Usually IC50 stands for the point on the concentration scale where inhibition reaches its midpoint. High values mean lower potency, low ones higher potency. `COc1cc(C2c3cc4c(cc3CCN2CCCCCC(=O)O)OCCO4)cc(OC)c1OC` (stereo not drawn) had a half-inhibitory concentration (IC50) in the assay with L1210 [1] of 9.4 µM.

In the assay on L1210 [1], `COc1cc(-c2nccc3cc4c(cc23)OCCO4)cc(OC)c1OC` displayed a half-inhibitory concentration (IC50) of 25.1 µM. The outcome in the assay on L1210 [2] was Active.

As for `CCOC(=O)N1CCc2cc3c(cc2C1c1ccncc1)OCCO3` (stereo not drawn), in the assay on L1210 [1], the 50% inhibitory concentration (IC50) was above 10 µM.

`CCOC(=O)N1CCc2cc3c(cc2C1c1cc(OC)c(OC)c(OC)c1)OCCO3` (stereo not drawn): the IC50 in the assay with L1210 [1] is above 10 µM.

As to `CCN(CC)CCN1CCc2cc3c(cc2C1c1cc(OC)c(OC)c(OC)c1)OCCO3` (stereo not drawn), the IC50 in the assay with L1210 [1] was found to be 4.1 µM.

Molecule `COc1cc2c(cc1OC)C(c1cc(OC)c(OC)c(OC)c1)N(CCO)CC2` (stereo not drawn) showed an IC50 in the assay with L1210 [1] of 23.4 µM. Against the preceding molecule, the IC50 is about 5.7-fold higher.

In the assay on L1210 [1], `CCOC(=O)CCCCCN1CCc2cc3c(cc2C1c1cc(OC)c(OC)c(OC)c1)OCCO3` (stereo not drawn) displayed a concentration for half-maximal inhibition (IC50) above 10 µM.

Turning to `COc1cc(C2NCCc3cc4c(cc32)OCCO4)cc(OC)c1OC` (stereo not drawn), it took 21.1 µM to reach half-maximal inhibition with L1210 [1] (IC50). In the assay on L1210 [3], the result was Active.

In the assay with L1210 [1], `O=C(O)CCCCCN1CCc2cc3c(cc2C1c1ccncc1)OCCO3` (stereo not drawn) registered an IC50 above 10 µM.

For orientation: inhibition means the relative decrease from the control value, in per cent. Higher therefore signals a response far below the control. Consider `COc1cc(C2c3cc4c(cc3CCN2CCO)OCCO4)cc(OC)c1OC` (stereo not drawn), for which the IC50 with L1210 [1] amounted to 2.6 µM. The inhibition in assay [4] amounted to 78.2%; in [5], 0%; in assay [6] it was 0%; in assay [7] it was 12.2%; in assay [9], 12.1%; in assay [10] it was 12.3%. Moreover, the inhibition in [11] turned out to be 18%; in assay [12], 19.7%; in assay [13] it was 46.5%; in [14], 76.7%; in assay [15], 11.5%; in assay [16], 6.3%. Besides, the Activity in the assay with L1210 [8] was 70%.

Molecule `COc1cc(C2c3cc4c(cc3CCN2c2ccc(C#N)cc2)OCCO4)cc(OC)c1OC` (stereo not drawn) showed an IC50 in the assay on L1210 [1] of 3.6 µM. The molecule further showed an Activity in the assay with L1210 [17] of 70%. Also, the inhibition in assay [4] was 89.9%; in assay [5], 95.8%; in [6] it was 22.5%; in assay [7], 0%; in assay [9] it was 16%; in assay [10], 6.6%. Moreover, the inhibition was found to be 35.9% in assay [11]; 43.5% in assay [12]; 45.2% in [13]; 66.5% in assay [14]; 32.5% in assay [15]; 7.7% in assay [16].

As to `COc1cc(C2c3cc4c(cc3CCN2c2ccc([N+](=O)[O-])cc2)OCCO4)cc(OC)c1OC` (stereo not drawn), inhibition in the assay on L1210 [1] was half-maximal at 4.6 µM (IC50). In addition, the inhibition in assay [4] is 92.5%; in assay [5], 17.9%; in assay [6] it was 4%; in assay [7], 0%; in [9], 19.3%; in [10], 17.7%. The inhibition turned out to be 0% in [11]; 42.7% in assay [12]; 55.9% in assay [13]; 70.5% in assay [14]; 35% in assay [15]; 32.9% in [16]. Besides, in the assay with L1210 [18], the result was Active.

`COc1cc(C2c3cc4c(cc3CCN2CCN)OCCO4)cc(OC)c1OC` (stereo not drawn) had an IC50 in the assay on L1210 [1] of 2 µM. Moreover, the inhibition was found to be 85.3% in assay [4]; 0% in assay [5]; 20.1% in [6]; 0% in assay [7]; 16.2% in assay [9]; 12.2% in assay [10]. The inhibition in assay [11] came to 0%; in assay [12] it was 57.1%; in assay [13], 56.9%; in [14], 92.7%; in assay [15] it was 2.4%; in assay [16], 10.1%. For the same molecule, in the assay on L1210 [18], the result was Active.

In the assay with L1210 [1], `COc1cc2c(cc1OC)C(c1cc(OC)c(OC)c(OC)c1)N(CC(O)CO)CC2` (stereo not drawn) displayed an IC50 of 15.3 µM.

In the assay on L1210 [1], `COc1cc2c(c3c1c(=O)c1ccccc1n3C)C=CC(C)(C)O2` [ACRONINE] gave an IC50 of 21 µM. For the same molecule, the result in the assay on L1210 [19] was Active.

In the assay with L1210 [1], `COc1cc(C2c3cc4c(cc3CCN2CC#N)OCCO4)cc(OC)c1OC` (stereo not drawn) returned an IC50 of 4.2 µM. For the same molecule, the inhibition came out at 74.7% in [4]; 0% in assay [5]; 8.2% in [6]; 0% in [7]; 17% in assay [9]; 10% in assay [10]. The inhibition in assay [11] was found to be 12.1%; in [12], 59.8%; in assay [13] it was 49.1%; in assay [14] it was 79.2%; in [15] it was 6%; in assay [16], 16.3%. Besides, the result with L1210 [3] was Active.

`COc1cc(C2c3cc4c(cc3CCN2CCN(C)C)OCCO4)cc(OC)c1OC` (stereo not drawn) gave a half-inhibitory concentration (IC50) in the assay on L1210 [1] of 3.7 µM. The outcome in the assay with L1210 [18] was Active.

For the molecule `COC(=O)CCCCCN1CCc2cc3c(cc2C1c1ccncc1)OCCO3` (stereo not drawn), the IC50 in the assay on L1210 [1] was above 10 µM.

`CCOC(CCN1CCc2cc3c(cc2C1c1cc(OC)c(OC)c(OC)c1)OCCO3)OCC` (stereo not drawn) registered an IC50 with L1210 [1] above 10 µM.
